Reference: ChEMBL document CHEMBL3774311, “Synthesis and in vitro antitumour activity of tiazofurin analogues with nitrogen functionalities at the C-2' position” (Eur J Med Chem, 2016)
pIC50: −log10 of the molar value.

Experiments:
[1] = tested on: K562; experiment: Induction of cell cycle arrest in human K562 cells assessed as accumulation at S phase after 24 hrs by propidium iodide staining-based flow cytometry (reference value: 48.38%); format: functional
How it was run: (§1)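 Exponentially growing K562 cells treated 24 or 72 h; cells stained with propidium iodide and cell-cycle distribution (sub-G1, G0/G1, S, G2/M, %) measured by flow cytometry; untreated cells as control.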

[2] = tested on: K562; experiment: Induction of apoptosis in human K562 cells assessed as necrotic cells after 24 hrs by annexin V-FITC/propidium iodide staining based flow cytometry (reference value: 1.50%); format: functional
How it was run: (§2)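 K562 cells treated 24 or 72 h, double-stained with Annexin V-FITC/PI and analysed by flow cytometry to give percentages of live, apoptotic and necrotic cells; apoptotic and necrotic responses expressed as specific apoptosis or specific necrosis (%).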

[3] = tested on: K562; experiment: Induction of specific apoptosis in human K562 cells after 24 hrs by annexin V-FITC/propidium iodide staining based flow cytometry; format: functional; set-up: concentration or dose not given beside the values; how it was run: as §2
[4] = tested on: K562; experiment: Induction of cell cycle arrest in human K562 cells assessed as accumulation at S phase after 72 hrs by propidium iodide staining-based flow cytometry (reference value: 35.73%); format: functional; how it was run: as §1
[5] = tested on: K562; experiment: Induction of apoptosis in human K562 cells assessed as necrotic cells after 72 hrs by annexin V-FITC/propidium iodide staining based flow cytometry (reference value: 7.23%); format: functional; how it was run: as §2
[6] = tested on: K562; experiment: Induction of apoptosis in human K562 cells assessed as Bax protein level after 72 hrs by Western blotting method (reference value: 32.81%); format: functional
[7] = tested on: K562; experiment: Induction of apoptosis in human K562 cells assessed as cleaved PARP level after 24 hrs by Western blotting method (reference value: 36.17%); format: functional
[8] = tested on: K562; experiment: Antiproliferative activity against human K562 cells after 72 hrs by MTT assay; format: functional, cell-based
How it was run: (§3)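 Human tumour lines and MRC-5 foetal lung fibroblasts (normal-cell comparator) exposed to compounds for 72 h; viability read by standard MTT assay. IC50 taken as concentration inhibiting growth by 50% versus untreated control; means of three independent experiments, coefficients of variation under 10%.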

[9] = tested on: K562; experiment: Induction of apoptosis in human K562 cells assessed as cleaved PARP level after 72 hrs by Western blotting method (reference value: 18.36%); format: functional
[10] = tested on: K562; experiment: Induction of apoptosis in human K562 cells assessed as late apoptotic cells after 24 hrs by annexin V-FITC/propidium iodide staining based flow cytometry (reference value: 4.58%); format: functional; how it was run: as §2
[11] = tested on: K562; experiment: Induction of apoptosis in human K562 cells assessed as caspase 3 level after 24 hrs by Western blotting method (reference value: 42.77%); format: functional
[12] = tested on: K562; experiment: Induction of apoptosis in human K562 cells assessed as early apoptotic cells after 72 hrs by annexin V-FITC/propidium iodide staining based flow cytometry (reference value: 3.22%); format: functional; how it was run: as §2
[13] = tested on: K562; experiment: Induction of cell cycle arrest in human K562 cells assessed as accumulation at Sub-G1 phase after 72 hrs by propidium iodide staining-based flow cytometry (reference value: 3.04%); format: functional; how it was run: as §1
[14] = tested on: K562; experiment: Induction of apoptosis in human K562 cells assessed as Bcl2 protein level after 24 hrs by Western blotting method (reference value: 22.81%); format: functional
[15] = tested on: K562; experiment: Induction of apoptosis in human K562 cells assessed as living cells after 72 hrs by annexin V-FITC/propidium iodide staining based flow cytometry (reference value: 84.31%); format: functional; how it was run: as §2
[16] = tested on: HeLa; experiment: Antiproliferative activity against human HeLa cells after 72 hrs by MTT assay; format: functional, cell-based; how it was run: as §3
[17] = tested on: K562; experiment: Induction of apoptosis in human K562 cells assessed as living cells after 24 hrs by annexin V-FITC/propidium iodide staining based flow cytometry (reference value: 85.85%); format: functional; how it was run: as §2
[18] = tested on: Raji; experiment: Antiproliferative activity against human Raji cells after 72 hrs by MTT assay; format: functional, cell-based; how it was run: as §3
[19] = tested on: K562; experiment: Induction of cell cycle arrest in human K562 cells assessed as accumulation at G2/M phase after 72 hrs by propidium iodide staining-based flow cytometry (reference value: 15.31%); format: functional; how it was run: as §1
[20] = tested on: K562; experiment: Induction of apoptosis in human K562 cells assessed as caspase 3 level after 72 hrs by Western blotting method (reference value: 17.05%); format: functional
[21] = tested on: K562; experiment: Induction of specific apoptosis in human K562 cells after 72 hrs by annexin V-FITC/propidium iodide staining based flow cytometry; format: functional; set-up: concentration or dose not given beside the values; how it was run: as §2
[22] = tested on: K562; experiment: Induction of specific necrosis in human K562 cells after 24 hrs by annexin V-FITC/propidium iodide staining based flow cytometry; format: functional; set-up: concentration or dose not given beside the values; how it was run: as §2
[23] = tested on: K562; experiment: Induction of apoptosis in human K562 cells assessed as Bax protein level after 24 hrs by Western blotting method (reference value: 16.13%); format: functional
[24] = tested on: K562; experiment: Induction of apoptosis in human K562 cells assessed as late apoptotic cells after 72 hrs by annexin V-FITC/propidium iodide staining based flow cytometry (reference value: 5.24%); format: functional; how it was run: as §2
[25] = tested on: K562; experiment: Induction of apoptosis in human K562 cells assessed as early apoptotic cells after 24 hrs by annexin V-FITC/propidium iodide staining based flow cytometry (reference value: 8.09%); format: functional; how it was run: as §2
[26] = Antiproliferative activity against human HL60 cells after 72 hrs by MTT assay; format: functional, cell-based, HL-60; how it was run: as §3
[27] = tested on: K562; experiment: Induction of cell cycle arrest in human K562 cells assessed as accumulation at G0/G1 phase after 24 hrs by propidium iodide staining-based flow cytometry (reference value: 36.28%); format: functional; how it was run: as §1
[28] = tested on: K562; experiment: Induction of specific necrosis in human K562 cells after 72 hrs by annexin V-FITC/propidium iodide staining based flow cytometry; format: functional; set-up: concentration or dose not given beside the values; how it was run: as §2
[29] = tested on: K562; experiment: Induction of apoptosis in human K562 cells assessed as Bcl2 protein level after 72 hrs by Western blotting method (reference value: 7.90%); format: functional
[30] = tested on: K562; experiment: Induction of cell cycle arrest in human K562 cells assessed as accumulation at Sub-G1 phase after 24 hrs by propidium iodide staining-based flow cytometry (reference value: 1.05%); format: functional; how it was run: as §1
[31] = tested on: K562; experiment: Induction of cell cycle arrest in human K562 cells assessed as accumulation at G2/M phase after 24 hrs by propidium iodide staining-based flow cytometry (reference value: 14.29%); format: functional; how it was run: as §1
[32] = tested on: K562; experiment: Induction of cell cycle arrest in human K562 cells assessed as accumulation at G0/G1 phase after 72 hrs by propidium iodide staining-based flow cytometry (reference value: 45.92%); format: functional; how it was run: as §1
[33] = tested on: MRC5; experiment: Cytotoxicity against human MRC5 cells after 72 hrs by MTT assay; format: cell-based; settings: MRC5, 72 h; how it was run: as §3
[34] = tested on: HT-29; experiment: Antiproliferative activity against human HT-29 cells after 72 hrs by MTT assay; format: functional, cell-based; settings: HT-29, 72 h; how it was run: as §3
[35] = tested on: MCF7; experiment: Antiproliferative activity against human MCF7 cells after 72 hrs by MTT assay; format: functional, cell-based; settings: MCF7, 72 h; how it was run: as §3
[36] = tested on: Jurkat; experiment: Antiproliferative activity against human Jurkat cells after 72 hrs by MTT assay; format: functional, cell-based; how it was run: as §3

SMILES | Activity [1] | Activity [2] | Activity [3] | Activity [4] | Activity [5] | Activity [6] | Activity [7] | Activity [9] | Activity [10] | Activity [11] | Activity [12] | Activity [13] | Activity [14] | Activity [15] | Activity [17] | Activity [19] | Activity [20] | Activity [21] | Activity [22] | Activity [23] | further results
Cl.NC(=O)c1csc([C@@H]2O[C@H](CO)[C@@H](O)[C@H]2N)n1 | 47.22% | 5.11% | 10.71% | 33.29% | 6.88% | 81.99% | 66.48% | 24.41% | 7.67% | 16.6% | 22.33% | 11.13% | 16.22% | 4.53% | 78.24% | 11.26% | 11.52% | 30.26% | 3.6% | 2.16% | pIC50 ([8]; k562): < 4.00; pIC50 ([16]; hela): < 4.00; pIC50 ([18]; raji): 5.03; Activity [24]: 66.3%; Activity [25]: 8.99%; pIC50 ([26]; hl-60): 7.70; Activity [27]: 35.02%; Activity [28]: 6.22%; Activity [29]: 14.5%; Activity [30]: 2.61%; Activity [31]: 15.16%; Activity [32]: 44.32%
[N-]=[N+]=N[C@@H]1[C@H](O)[C@@H](CO)O[C@H]1c1nc(C(N)=O)cs1 | 42.8% | 0.69% | 10.73% | 35.04% | 5.99% | 85.6% | 103.8% | 70.23% | 4.8% | 47.06% | 16.67% | 10.9% | 31.53% | 3% | 83.58% | 11.82% | 34.23% | 38.06% | -0.82% | 12.4% | pIC50 ([8]; Homo sapiens, K562, 72 h): 6.51; pIC50 [33]: < 4.00; pIC50 [34]: < 4.00; pIC50 [35]: 8.40; pIC50 ([16]; Homo sapiens, HeLa, 72 h): 5.39; pIC50 ([18]; Homo sapiens, Raji, 72 h): < 4.00; Activity [24]: 74.34%; Activity [25]: 10.94%; pIC50 ([26]; Homo sapiens, HL-60, 72 h): < 4.00; Activity [27]: 42.67%; Activity [28]: 5.33%; Activity [29]: 17.3%; Activity [30]: 2.93%; Activity [31]: 11.6%; pIC50 [36]: < 4.00; Activity [32]: 42.24%
